Laboratory results from ChEMBL document CHEMBL1145088, “Ascochlorin derivatives as ligands for nuclear hormone receptors” (J Med Chem, 2003).

Experiments:
[1] = molecular target: T1, Peroxisome proliferator-activated receptor alpha (Homo sapiens) (UniProt Q07869); experiment: Minimum effective concentration for peroxisome proliferator activated receptor (PPAR alpha) activation
T1 sequence (whole entry): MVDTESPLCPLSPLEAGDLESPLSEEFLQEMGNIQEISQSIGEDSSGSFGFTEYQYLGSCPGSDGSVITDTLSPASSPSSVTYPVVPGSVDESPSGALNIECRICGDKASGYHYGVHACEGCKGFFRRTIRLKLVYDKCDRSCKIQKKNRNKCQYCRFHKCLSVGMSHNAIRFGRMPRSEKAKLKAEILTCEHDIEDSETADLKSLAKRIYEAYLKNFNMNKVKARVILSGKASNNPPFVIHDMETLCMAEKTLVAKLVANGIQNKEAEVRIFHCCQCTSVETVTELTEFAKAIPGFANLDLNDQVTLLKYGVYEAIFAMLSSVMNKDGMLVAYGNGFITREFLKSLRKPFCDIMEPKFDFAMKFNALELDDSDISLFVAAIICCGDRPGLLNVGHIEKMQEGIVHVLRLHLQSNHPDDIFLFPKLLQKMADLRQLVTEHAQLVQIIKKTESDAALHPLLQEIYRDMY

[2] = molecular target: T2, Estrogen receptor beta (Homo sapiens, UniProt Q92731); experiment: Minimum effective concentration required to activate Estrogen receptor 2 (ER beta); Not detected
[3] = system: U2OS (Homo sapiens); experiment: Concentration required for inhibition of U2OS cell growth
[4] = molecular target: T3, Estrogen receptor (Homo sapiens, UniProt P03372); experiment: Minimum effective concentration required to activate Estrogen receptor 1 (ER alpha); Not detected
T3 sequence (P03372 whole entry): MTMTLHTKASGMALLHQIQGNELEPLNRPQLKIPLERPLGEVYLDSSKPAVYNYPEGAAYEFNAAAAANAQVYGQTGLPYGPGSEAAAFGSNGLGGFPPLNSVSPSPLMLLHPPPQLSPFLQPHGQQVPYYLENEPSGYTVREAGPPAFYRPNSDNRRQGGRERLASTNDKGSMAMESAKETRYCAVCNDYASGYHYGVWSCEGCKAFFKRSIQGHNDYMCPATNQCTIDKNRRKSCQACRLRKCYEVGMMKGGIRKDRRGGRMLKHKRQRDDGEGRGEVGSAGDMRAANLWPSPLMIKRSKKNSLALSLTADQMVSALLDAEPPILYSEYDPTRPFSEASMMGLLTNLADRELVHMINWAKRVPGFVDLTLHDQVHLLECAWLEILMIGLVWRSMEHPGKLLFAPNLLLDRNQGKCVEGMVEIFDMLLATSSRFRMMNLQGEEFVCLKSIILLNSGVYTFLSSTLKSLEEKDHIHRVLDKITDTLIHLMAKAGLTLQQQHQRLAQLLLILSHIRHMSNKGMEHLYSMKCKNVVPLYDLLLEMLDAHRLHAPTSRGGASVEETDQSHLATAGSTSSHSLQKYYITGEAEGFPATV

[5] = molecular target: T4, Nuclear receptor subfamily 1 group I member 2 (Homo sapiens, UniProt O75469); experiment: Minimum effective concentration required to activate pregnane X receptor (PXR)
T4 sequence (O75469 whole entry): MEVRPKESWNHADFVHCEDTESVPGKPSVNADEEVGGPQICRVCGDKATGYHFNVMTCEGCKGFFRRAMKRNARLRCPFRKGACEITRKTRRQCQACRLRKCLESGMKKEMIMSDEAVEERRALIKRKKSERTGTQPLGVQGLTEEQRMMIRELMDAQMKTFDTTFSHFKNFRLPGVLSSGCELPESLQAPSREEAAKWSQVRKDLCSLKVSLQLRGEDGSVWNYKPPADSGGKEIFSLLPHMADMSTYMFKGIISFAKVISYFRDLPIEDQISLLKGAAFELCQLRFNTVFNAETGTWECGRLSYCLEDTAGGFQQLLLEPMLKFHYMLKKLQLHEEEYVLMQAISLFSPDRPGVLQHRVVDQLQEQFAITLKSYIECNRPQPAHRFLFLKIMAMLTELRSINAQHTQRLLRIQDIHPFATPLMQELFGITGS

[6] = molecular target: T5, Androgen receptor (Homo sapiens) (UniProt P10275); experiment: Minimum effective concentration for androgen receptor (AR) activation
T5 sequence (whole entry): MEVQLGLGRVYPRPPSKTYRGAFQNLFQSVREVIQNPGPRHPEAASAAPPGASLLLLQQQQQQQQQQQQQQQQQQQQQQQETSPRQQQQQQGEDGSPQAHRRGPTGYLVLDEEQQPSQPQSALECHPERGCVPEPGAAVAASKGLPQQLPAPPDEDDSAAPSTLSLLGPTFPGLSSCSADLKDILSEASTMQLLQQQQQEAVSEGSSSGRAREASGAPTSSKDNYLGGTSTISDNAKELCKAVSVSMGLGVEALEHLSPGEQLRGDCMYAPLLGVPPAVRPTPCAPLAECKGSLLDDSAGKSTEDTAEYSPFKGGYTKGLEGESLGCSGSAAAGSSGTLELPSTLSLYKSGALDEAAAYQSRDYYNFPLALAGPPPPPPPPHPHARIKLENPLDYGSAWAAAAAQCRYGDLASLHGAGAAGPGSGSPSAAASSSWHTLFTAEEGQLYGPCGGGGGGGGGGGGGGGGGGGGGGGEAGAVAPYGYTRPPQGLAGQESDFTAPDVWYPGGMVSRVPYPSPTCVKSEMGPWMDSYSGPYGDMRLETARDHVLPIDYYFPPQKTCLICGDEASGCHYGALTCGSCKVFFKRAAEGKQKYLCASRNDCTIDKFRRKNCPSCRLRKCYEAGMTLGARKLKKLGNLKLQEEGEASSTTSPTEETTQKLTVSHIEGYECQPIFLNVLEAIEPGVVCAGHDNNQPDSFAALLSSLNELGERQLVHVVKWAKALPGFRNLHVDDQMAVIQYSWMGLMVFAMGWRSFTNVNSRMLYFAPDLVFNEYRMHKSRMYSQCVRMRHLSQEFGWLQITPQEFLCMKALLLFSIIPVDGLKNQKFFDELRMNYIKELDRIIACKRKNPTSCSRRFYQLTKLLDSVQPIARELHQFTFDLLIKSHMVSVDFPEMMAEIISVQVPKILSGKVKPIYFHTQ

[7] = molecular target: T6, Estrogen receptor (Homo sapiens) (UniProt P03372); experiment: Minimum effective concentration for Estrogen receptor 1 (ER alpha) inhibition
T6 sequence (whole entry): T3 sequence (P03372 whole entry)
Procedure, shortened: (§1)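 U2OS cells were calcium-phosphate co-transfected with an ER expression vector (2 µg), an ER reporter plasmid (4 µg) and pCMV-β-galactosidase (4 µg) as internal control. After 12 h cells were PBS-washed and recovered 4 h, then trypsinized and exposed to drugs for 20 h. Lysate reporter activity was normalised to β-gal and expressed as stimulation index; triplicate cultures.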

[8] = molecular target: T2, Estrogen receptor beta; experiment: Minimum effective concentration for Estrogen receptor 2 (ER beta) inhibition
Procedure, shortened: as §1

T2 sequence (Q92731 whole entry): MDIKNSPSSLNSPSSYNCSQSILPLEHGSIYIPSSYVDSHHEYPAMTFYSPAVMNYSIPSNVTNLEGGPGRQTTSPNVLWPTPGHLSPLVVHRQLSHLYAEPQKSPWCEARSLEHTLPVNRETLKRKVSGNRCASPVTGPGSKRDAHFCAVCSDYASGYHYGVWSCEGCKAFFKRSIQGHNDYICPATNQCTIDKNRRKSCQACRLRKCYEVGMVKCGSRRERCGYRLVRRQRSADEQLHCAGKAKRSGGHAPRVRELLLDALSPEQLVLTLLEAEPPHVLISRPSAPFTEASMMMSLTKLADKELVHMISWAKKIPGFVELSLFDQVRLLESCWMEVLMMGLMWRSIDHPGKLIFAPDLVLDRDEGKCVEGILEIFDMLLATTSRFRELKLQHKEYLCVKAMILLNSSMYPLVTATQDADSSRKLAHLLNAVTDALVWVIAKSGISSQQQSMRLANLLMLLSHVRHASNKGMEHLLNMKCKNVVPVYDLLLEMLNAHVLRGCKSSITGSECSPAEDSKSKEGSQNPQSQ

SMILES: C/C(=C\Cc1c(O)c(Cl)c(C)c(C=O)c1O)CC/C=C(\C)C1=CC(=O)C(C)(C)O1
- MEC [1]: 10 µM
- MEC [2]: Not Active
- IC50 [3]: 56 µM
- MEC [4]: Not Active
- MEC [5]: 1 µM

SMILES: CC(=O)Oc1c(Cl)c(C)c(C(=O)O)c(OC(C)=O)c1C/C=C(C)/C=C/[C@@]1(C)[C@H](C)CCC(=O)[C@@H]1C
- MEC [2]: Not Active
- IC50 [3]: 32 µM
- MEC [4]: Not Active
- MEC [6]: 1 µM
- MEC [5]: 1 µM

SMILES: CC(/C=C/[C@@]1(C)[C@H](C)CCC(=O)[C@@H]1C)=C\Cc1c(O)c(Cl)c(C)c(C=O)c1O [ASCOCHLORIN]
- MEC [7]: 1 µM
- MEC [8]: 1 µM
- IC50 [3]: 1 µM
- MEC [5]: 1 µM
